Laboratory results: ChEMBL document CHEMBL1154876, “Synthesis and antimicrobial studies on novel sulfonamides containing 4-azidomethyl coumarin” (2010)
Converted amounts (≈) assume the structure as drawn.

Key:
Type in all cases: functional
Enterococcus faecalis = test: Antibacterial activity against Streptococcus faecalis MTCC 3382 after 18 hrs by broth microdilution method; conditions: MTCC 3382, 18 h
Staphylococcus aureus = test: Antibacterial activity against Staphylococcus aureus MTCC 3160 after 18 hrs by broth microdilution method; conditions: MTCC 3160, 18 h
Bacillus subtilis = test: Antibacterial activity against Bacillus subtilis MTCC 297 after 18 hrs by broth microdilution method; conditions: MTCC 297, 18 h
Pseudomonas aeruginosa = test: Antibacterial activity against Pseudomonas aeruginosa MTCC 1034 after 18 hrs by broth microdilution method; conditions: MTCC 1034, 18 h
Klebsiella pneumoniae = test: Antibacterial activity against Klebsiella pneumoniae MTCC 3384 after 18 hrs by broth microdilution method; conditions: MTCC 3384, 18 h
Escherichia coli = test: Antibacterial activity against Escherichia coli MTCC 1089 after 18 hrs by broth microdilution method; conditions: MTCC 1089, 18 h
Candida albicans = test: Antifungal activity against Candida albicans after 48 to 72 hrs by broth microdilution method
Procedure, shortened: (§1)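 Test compounds were prepared as 10 mg/ml DMSO stocks and serially diluted twofold in Sabouraud's dextrose broth over 500, 250, 125, 62.5, 31.25, 16, 8, 4, 2 and 1, alongside fluconazole as reference. Plates were inoculated with 1–5 × 10⁴ cfu/ml and held at 25 °C for 48–72 h. The MIC was the lowest concentration showing no visible growth.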

Aspergillus fumigatus = test: Antifungal activity against Aspergillus fumigatus after 48 to 72 hrs by broth microdilution method; procedure, shortened: as §1
Aspergillus niger = test: Antifungal activity against Aspergillus niger after 48 to 72 hrs by broth microdilution method; procedure, shortened: as §1
Penicillium chrysogenum = test: Antifungal activity against Penicillium chrysogenum after 48 to 72 hrs by broth microdilution method; procedure, shortened: as §1
Mucor = test: Antifungal activity against Mucor fuscus after 48 to 72 hrs by broth micro dilution method; procedure, shortened: as §1
Fusarium oxysporum = test: Antifungal activity against Fusarium oxysporum after 48 to 72 hrs by broth microdilution method; procedure, shortened: as §1

Row | SMILES | MIC (Enterococcus faecalis) [µg/mL] | MIC (Staphylococcus aureus) [µg/mL] | MIC (Bacillus subtilis) [µg/mL] | MIC (Pseudomonas aeruginosa) [µg/mL] | MIC (Klebsiella pneumoniae) [µg/mL] | MIC (Escherichia coli) [µg/mL] | MIC (Candida albicans) [µg/mL] | MIC (Aspergillus fumigatus) [µg/mL] | MIC (Aspergillus niger) [µg/mL] | MIC (Penicillium chrysogenum) [µg/mL] | MIC (Mucor) [µg/mL] | MIC (Fusarium oxysporum) [µg/mL]
1 | Cc1cc2oc(=O)cc(CN=[N+]=[N-])c2cc1S(=O)(=O)Nc1ccccc1Cl | 1 (≈ 2.47 µM) | 1 (≈ 2.47 µM) | 125 (≈ 309 µM) | 31.2 (≈ 77.2 µM) | 1 (≈ 2.47 µM) | > 500 | 62.5 (≈ 154 µM) | 31.2 (≈ 77.2 µM) | 62.5 (≈ 154 µM) | 31.2 (≈ 77.2 µM) | 16 (≈ 39.5 µM) | 4 (≈ 9.88 µM)
2 | Cc1cc2oc(=O)cc(CN=[N+]=[N-])c2cc1S(=O)(=O)Nc1c(C)cccc1C | > 500 | 125 (≈ 314 µM) | > 500 | 2 (≈ 5.02 µM) | 1 (≈ 2.51 µM) | > 500 | 8 (≈ 20.1 µM) | 2 (≈ 5.02 µM) | 8 (≈ 20.1 µM) | 31.2 (≈ 78.4 µM) | 16 (≈ 40.2 µM) | 1 (≈ 2.51 µM)
3 | O=C(O)c1cn(C2CC2)c2cc(N3CCNCC3)c(F)cc2c1=O [CIPROFLOXACIN] | 1 (≈ 3.02 µM) | 1 (≈ 3.02 µM) | 1 (≈ 3.02 µM) | 1 (≈ 3.02 µM) | 1 (≈ 3.02 µM) |  |  |  |  |  |  | 
4 | Cc1cc2oc(=O)cc(CN=[N+]=[N-])c2cc1S(=O)(=O)Cl | 31.2 (≈ 99.6 µM) | 4 (≈ 12.8 µM) | 31.2 (≈ 99.6 µM) | 125 (≈ 398 µM) | 125 (≈ 398 µM) | 125 (≈ 398 µM) | 8 (≈ 25.5 µM) | 8 (≈ 25.5 µM) | 8 (≈ 25.5 µM) | 4 (≈ 12.8 µM) | 2 (≈ 6.38 µM) | 2 (≈ 6.38 µM)
5 | COc1ccccc1NS(=O)(=O)c1cc2c(CN=[N+]=[N-])cc(=O)oc2cc1C | 1 (≈ 2.5 µM) | 31.2 (≈ 78 µM) | > 500 | 125 (≈ 312 µM) | 62.5 (≈ 156 µM) | 250 (≈ 624 µM) | 31.2 (≈ 78 µM) | 62.5 (≈ 156 µM) | 16 (≈ 40 µM) | > 500 | 31.2 (≈ 78 µM) | 1 (≈ 2.5 µM)
6 | Cc1cccc(NS(=O)(=O)c2cc3c(CN=[N+]=[N-])cc(=O)oc3cc2C)c1 | 250 (≈ 650 µM) | 16 (≈ 41.6 µM) | 16 (≈ 41.6 µM) | 2 (≈ 5.2 µM) | 4 (≈ 10.4 µM) | > 500 | 4 (≈ 10.4 µM) | 8 (≈ 20.8 µM) | 1 (≈ 2.6 µM) | 8 (≈ 20.8 µM) | 62.5 (≈ 163 µM) | 125 (≈ 325 µM)
7 | Cc1ccc(NS(=O)(=O)c2cc3c(CN=[N+]=[N-])cc(=O)oc3cc2C)cc1 | 16 (≈ 41.6 µM) | 16 (≈ 41.6 µM) | 8 (≈ 20.8 µM) | 125 (≈ 325 µM) | 1 (≈ 2.6 µM) | > 500 | 1 (≈ 2.6 µM) | 16 (≈ 41.6 µM) | 4 (≈ 10.4 µM) | 16 (≈ 41.6 µM) | 62.5 (≈ 163 µM) | 1 (≈ 2.6 µM)

Next, values leading:

Row | MIC (Enterococcus faecalis) [µg/mL] | MIC (Staphylococcus aureus) [µg/mL] | MIC (Bacillus subtilis) [µg/mL] | MIC (Pseudomonas aeruginosa) [µg/mL] | MIC (Klebsiella pneumoniae) [µg/mL] | MIC (Escherichia coli) [µg/mL] | MIC (Candida albicans) [µg/mL] | MIC (Aspergillus fumigatus) [µg/mL] | MIC (Aspergillus niger) [µg/mL] | MIC (Penicillium chrysogenum) [µg/mL] | MIC (Mucor) [µg/mL] | MIC (Fusarium oxysporum) [µg/mL] | SMILES
8 | 1 (≈ 2.41 µM) | 1 (≈ 2.41 µM) | 62.5 (≈ 150 µM) | 4 (≈ 9.63 µM) | 16 (≈ 38.5 µM) | > 500 | 250 (≈ 602 µM) | 8 (≈ 19.3 µM) | 8 (≈ 19.3 µM) | 4 (≈ 9.63 µM) | 8 (≈ 19.3 µM) | 1 (≈ 2.41 µM) | Cc1cc2oc(=O)cc(CN=[N+]=[N-])c2cc1S(=O)(=O)Nc1ccccc1[N+](=O)[O-]
9 | 2 (≈ 4.45 µM) | 2 (≈ 4.45 µM) | 125 (≈ 278 µM) | 2 (≈ 4.45 µM) | 62.5 (≈ 139 µM) | > 500 | 4 (≈ 8.89 µM) | 2 (≈ 4.45 µM) | 8 (≈ 17.8 µM) | 125 (≈ 278 µM) | 62.5 (≈ 139 µM) | 1 (≈ 2.22 µM) | Cc1cc2oc(=O)cc(CN=[N+]=[N-])c2cc1S(=O)(=O)Nc1cc([N+](=O)[O-])ccc1Cl
10 | 4 (≈ 9.63 µM) | 2 (≈ 4.81 µM) | 125 (≈ 301 µM) | 1 (≈ 2.41 µM) | 2 (≈ 4.81 µM) | 250 (≈ 602 µM) | 62.5 (≈ 150 µM) | 250 (≈ 602 µM) | 62.5 (≈ 150 µM) | 62.5 (≈ 150 µM) | 8 (≈ 19.3 µM) | 1 (≈ 2.41 µM) | Cc1cc2oc(=O)cc(CN=[N+]=[N-])c2cc1S(=O)(=O)Nc1ccc([N+](=O)[O-])cc1
11 | 1 (≈ 2.5 µM) | 16 (≈ 40 µM) | > 500 | 1 (≈ 2.5 µM) | 2 (≈ 4.99 µM) | > 500 | 8 (≈ 20 µM) | 31.2 (≈ 78 µM) | 2 (≈ 4.99 µM) | 125 (≈ 312 µM) | 4 (≈ 9.99 µM) | 1 (≈ 2.5 µM) | COc1cccc(NS(=O)(=O)c2cc3c(CN=[N+]=[N-])cc(=O)oc3cc2C)c1
12 | 16 (≈ 36.4 µM) | 4 (≈ 9.11 µM) | 2 (≈ 4.55 µM) | 8 (≈ 18.2 µM) | 1 (≈ 2.28 µM) | > 500 | 16 (≈ 36.4 µM) | 31.2 (≈ 71.1 µM) | 16 (≈ 36.4 µM) | 2 (≈ 4.55 µM) | 31.2 (≈ 71.1 µM) | 1 (≈ 2.28 µM) | Cc1cc2oc(=O)cc(CN=[N+]=[N-])c2cc1S(=O)(=O)Nc1ccc(Cl)c(Cl)c1
